Experimental data from ChEMBL document CHEMBL6177917, “Synthesis and evaluation of tetrahydropyrrolo[1,2-a]quinolin-1(2H)-ones as new tubulin polymerization inhibitors” (RSC Med Chem, 2025).
Blank lines part the entries; values can stand above or below the compound they belong to. Calls of active or inactive are those of the source. The rule behind the calls is not given here.

Experiments:
Tubulin (Homo sapiens) [1] = target: T1, Tubulin (Homo sapiens) (UniProt P68371+Q9H4B7+P0DPH7+P68366+Q13509+Q71U36+P04350+Q3ZCM7+P07437+P68363+Q9BQE3+Q6PEY2+Q13885+Q9BVA1+Q9BUF5); experiment: Destabilization of microtubule network (unknown origin) assessed as effect on microtubule growth rate measured for 30 min by differential interference contrast microscopic analysis
Tubulin (Homo sapiens) [2] = target: T1, Tubulin (Homo sapiens); experiment: Destabilization of microtubule network (unknown origin) assessed as decrease in catastrophes frequency measured for 30 min by differential interference contrast microscopic analysis
A549 [3] = experiment: Induction of cell cycle arrest in human A549 cells assessed as accumulation of cells at G2/M phase at 66 uM incubated for 24 hrs by PI staining based flow cytometric analysis; format: functional
Summary of the method: (§1)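 A549 cells were grown 48 h, then given compound or DMSO for 24 h, with nocodazole as control. Cells were fixed in 70% ice-cold ethanol overnight and stained with 30 μg/mL propidium iodide. DNA content was read by flow cytometry, with linear gates for G0/G1, S and G2/M. Mean ± s.d. of 2–3 independent experiments; G2/M versus DMSO tested by Dunnett's test.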

A549 [4] = experiment: Induction of mitotic arrest in human A549 cells assessed as increase in mitotic index at > 200 uM measured for 12 hrs by phase contrast microscopic analysis; format: functional, cell-based
Tubulin (Homo sapiens) [5] = target: T1, Tubulin (Homo sapiens); experiment: Destabilization of microtubule network (unknown origin) assessed as reduction in microtubule growth rate measured for 30 min by differential interference contrast microscopic analysis
A549 [6] = experiment: Induction of cell cycle arrest in human A549 cells assessed as accumulation of cells at G2/M phase at 116 uM incubated for 24 hrs by PI staining based flow cytometric analysis; format: functional
Summary of the method: as §1

A549 [7] = experiment: Induction of cell cycle arrest in human A549 cells assessed as accumulation of cells at G2/M phase incubated for 24 hrs by PI staining based flow cytometry analysis; format: functional; conditions: for IC50: A549, 24 h
Summary of the method: as §1

MCF7 [8] = experiment: Induction of mitotic arrest in human MCF7 cells assessed as increase in mitotic index at > 200 uM measured for 12 hrs by phase contrast microscopic analysis; format: functional, cell-based
HeLa [9] = experiment: Induction of mitotic arrest in human HeLa cells assessed as increase in mitotic index at > 200 uM measured for 12 hrs by phase contrast microscopic analysis; format: functional, cell-based
A549 [10] = experiment: Cytotoxicity against human A549 cells assessed as reduction in cell proliferation incubated for 72 hrs by MTT assay; format: toxicity, cell-based; conditions: a549, 72 h
Summary of the method: (§2)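 Cells were seeded at 2500 per well in DMEM/F12 and left 24 h at 37 °C in 5% CO2 before treatment. Compounds came from DMSO stocks and were given at final 100–0.045 μM, eight dilutions, in triplicate, for 72 h. MTT (up to 0.5 mg/mL) was then added for 1.5 h and formazan dissolved in DMSO was read at 565 nm. Signal was normalized to untreated cells and IC50 calculated.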

A549 [11] = experiment: Induction of cell cycle arrest in human A549 cells assessed as accumulation of cells at G2/M phase at 200 uM incubated for 24 hrs by PI staining based flow cytometric analysis; format: functional
Summary of the method: as §1

A549 [12] = experiment: Induction of cell cycle arrest in human A549 cells assessed as accumulation of cells at G2/M phase up to 200 uM incubated for 24 hrs by PI staining based flow cytometric analysis; format: functional
Summary of the method: as §1

MCF7 [13] = experiment: Induction of mitotic arrest in human MCF7 cells assessed as increase in mitotic index at > 50 uM measured for 12 hrs by phase contrast microscopic analysis; format: functional, cell-based
A549 [14] = experiment: Induction of mitotic arrest in human A549 cells assessed as increase in mitotic index at > 50 uM measured for 12 hrs by phase contrast microscopic analysis; format: functional, cell-based
A549 [15] = experiment: Induction of cell cycle arrest in human A549 cells assessed as accumulation of cells at G2/M phase at > 22 uM incubated for 24 hrs by PI staining based flow cytometric analysis; format: functional
Summary of the method: as §1

HeLa [16] = experiment: Induction of mitotic arrest in human HeLa cells assessed as increase in mitotic index at > 50 uM measured for 12 hrs by phase contrast microscopic analysis; format: functional, cell-based
Tubulin (Bos taurus) [17] = experiment: Displacement of CPZ from tubulin (bovine brain) assessed as decrease in fluorescence intensity incubated for 1 hr by fluorescence based analysis; conditions: dose 100.0 µM
A549 [18] = experiment: Induction of cell cycle arrest in human A549 cells assessed as accumulation of cells at S phase incubated for 24 hrs by PI staining based flow cytometry analysis; format: functional; conditions: dose <= 64.0 µM
Summary of the method: as §1

A549 [19] = experiment: Induction of cell cycle arrest in human A549 cells assessed as accumulation of cells at G0/G1 phase incubated for 24 hrs by PI staining based flow cytometry analysis; format: functional; conditions: dose <= 64.0 µM
Summary of the method: as §1

Tubulin (Bos taurus) [20] = experiment: Destabilization of microtubule network of purified bovine brain tubulin in vitro assessed as decrease in microtubule growth rate at 25 uM measured for 30 min by differential interference contrast microscopic analysis relative to control; design: scale not given: the % may be the effect or the level left
Tubulin (Bos taurus) [21] = experiment: Destabilization of microtubule network of purified bovine brain tubulin in vitro assessed as decrease in catastrophes frequency at 25 uM measured for 30 min by differential interference contrast microscopic analysis
[22] = Cytotoxicity against HEK293T cells assessed as reduction in cell proliferation incubated for 72 hrs by MTT assay; format: toxicity, cell-based, HEK293; conditions: human
Summary of the method: as §2

Activity (Tubulin (Homo sapiens) [1]): No effect
SMILES: Cc1ccccc1C1CCC(=O)N1c1ccc([N+](=O)[O-])cc1 (racemic)

Activity (Tubulin (Homo sapiens) [1]): No effect
SMILES: O=C1CCC(c2c3ccccc3cc3ccccc23)N1c1ccc(C(F)(F)F)cc1 (racemic)

Activity (Tubulin (Homo sapiens) [1]): No effect
Activity (Tubulin (Homo sapiens) [2]): inactive
SMILES: COc1cc(N2C(=O)CCC2c2ccc(Br)cc2)cc(OC)c1OC (racemic)

Activity (Tubulin (Homo sapiens) [1]): No effect
SMILES: CC(C)(C)c1ccc(N2C(=O)CCC2/C=C/c2ccccc2)cc1 (racemic)

Activity (Tubulin (Homo sapiens) [1]): Active
SMILES: Cc1ccc([C@H]2C[C@H]3CCC(=O)N3c3ccccc32)cc1 (racemic)
Activity (A549 [3]): inactive

Activity (Tubulin (Homo sapiens) [5]): Active
IC50 (A549 [7]): 82 µM
Activity (Tubulin (Homo sapiens) [2]): Active
SMILES: O=C1CCC(/C=C/c2ccccc2)N1c1ccccc1 (racemic)
Activity (A549 [4]): Active
Activity (A549 [6]): Active
Activity (MCF7 [8]): Active
Activity (HeLa [9]): Active
Activity (A549 [10]): Toxic
Activity (A549 [11]): Active

Activity (Tubulin (Homo sapiens) [1]): No effect
SMILES: COc1ccc(C2CCC(=O)N2c2cccc3[nH]ccc23)cc1OC (racemic)

Activity (Tubulin (Homo sapiens) [1]): No effect
Activity (Tubulin (Homo sapiens) [2]): inactive
SMILES: COc1ccc(C2CCC(=O)N2c2cc(OC)c(OC)c(OC)c2)cc1OC (racemic)

Activity (Tubulin (Homo sapiens) [1]): Active
SMILES: COc1ccc(N2C(=O)CCC2/C=C/c2ccc(C)cc2)cc1OC (racemic)
Activity (A549 [12]): inactive

Activity (Tubulin (Homo sapiens) [5]): Active
IC50 (A549 [7]): 22 µM
Activity (Tubulin (Homo sapiens) [2]): Active
SMILES: O=C1CC[C@@H]2C[C@H](c3ccccc3)c3ccccc3N12 (racemic)
Activity (A549 [4]): Active
Activity (MCF7 [13]): Active
Activity (A549 [14]): Active
Activity (A549 [15]): Active
Activity (MCF7 [8]): Active
Activity (HeLa [9]): Active
Activity (A549 [10]): Toxic
Activity (A549 [3]): Active
Activity (HeLa [16]): Active

Activity (Tubulin (Bos taurus) [17]): Active
Activity (Tubulin (Bos taurus) [20]): > 50%
IC50 (A549 [7]): 5.9 µM
Activity (Tubulin (Bos taurus) [21]): Active
SMILES: O=C1CC[C@@H]2C[C@H](c3cccc(O)c3)c3ccccc3N12 (racemic)
Activity (A549 [18]): Dose-dependent-effect
Activity (A549 [19]): Dose-dependent-effect
Activity (A549 [7]; dose <= 64.0 µM): Dose-dependent-effect
IC50 at 72 h [22]: 4.1 µM

Activity (Tubulin (Homo sapiens) [1]): Active
SMILES: COc1ccc(N2C(=O)CCC2c2ccc(OC)c(OC)c2)cc1 (racemic)

Activity (Tubulin (Homo sapiens) [1]): Active
SMILES: Cc1ccc(/C=C/C2CCC(=O)N2c2ccccc2)cc1 (racemic)
Activity (A549 [12]): inactive
